Activity calls are given as the source filed them. The rule behind the calls is not given here.
What was measured:
[1] = molecular target: T1, Oxysterols receptor LXR-alpha (Homo sapiens) (UniProt Q13133); test: Activity at human LXRalpha by Gal4 transactivation assay relative to GW-3965
T1 sequence (whole entry): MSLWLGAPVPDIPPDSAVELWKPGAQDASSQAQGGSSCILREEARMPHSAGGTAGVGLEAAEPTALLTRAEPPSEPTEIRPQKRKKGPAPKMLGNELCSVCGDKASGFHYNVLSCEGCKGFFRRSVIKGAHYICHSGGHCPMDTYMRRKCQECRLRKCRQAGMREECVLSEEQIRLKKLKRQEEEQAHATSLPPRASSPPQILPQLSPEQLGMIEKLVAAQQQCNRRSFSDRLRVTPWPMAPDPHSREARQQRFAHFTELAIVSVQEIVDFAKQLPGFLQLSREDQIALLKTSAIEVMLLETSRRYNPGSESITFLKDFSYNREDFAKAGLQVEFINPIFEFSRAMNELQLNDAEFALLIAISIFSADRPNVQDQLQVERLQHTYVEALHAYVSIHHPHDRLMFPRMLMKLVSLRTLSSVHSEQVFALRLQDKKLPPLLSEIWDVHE
Summary of the method: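 GAL4 DBD fused to hLXRα or hLXRβ LBD in pcDNA3, co-transfected into HepG2 with luciferase reporter. Cells in DMEM with 10% lipoprotein-deficient FBS, 7.5 µM lovastatin, 100 µM mevalonic acid. Ligand added 24 h post-transfection as 11-point curves from 10 µM; luciferase read after 16 h. Run in quadruplicate. %E = max fold induction vs max fold induction of reference dual agonist in same experiment.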

Liver = test: Effect on ABCA1 gene expression in C57BL/6 mouse liver; format: functional, tissue-based
Summary of the method: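 Male C57BL/6 mice, 10 weeks old, chow-fed, gavaged daily with vehicle or compound (20–200 mpk) for 3 days. Fasted overnight before the last dose; killed 3 h later. Tissue RNA analysed by TaqMan qRT-PCR.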

[2] = molecular target: T2, Oxysterols receptor LXR-beta (Homo sapiens, UniProt P55055); test: Agonist activity at GAL-linked human LXRbeta expressed in THP1 cells assessed as stimulation of co-activator recruitment by FRET assay; format: functional
T2 sequence (P55055 whole entry): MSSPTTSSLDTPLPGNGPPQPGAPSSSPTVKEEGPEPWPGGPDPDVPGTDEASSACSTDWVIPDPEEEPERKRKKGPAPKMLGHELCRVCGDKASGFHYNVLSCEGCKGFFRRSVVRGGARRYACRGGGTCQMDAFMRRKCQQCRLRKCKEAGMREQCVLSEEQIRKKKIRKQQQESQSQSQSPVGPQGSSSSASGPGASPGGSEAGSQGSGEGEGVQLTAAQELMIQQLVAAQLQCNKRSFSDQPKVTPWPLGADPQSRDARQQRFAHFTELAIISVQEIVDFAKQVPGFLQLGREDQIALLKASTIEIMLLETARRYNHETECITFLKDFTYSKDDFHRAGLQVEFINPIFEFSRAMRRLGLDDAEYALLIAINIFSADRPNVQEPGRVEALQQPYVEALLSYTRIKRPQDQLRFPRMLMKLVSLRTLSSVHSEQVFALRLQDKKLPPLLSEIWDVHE
Summary of the method: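 Cell-free TR-FRET coactivator recruitment: 20 nM His-tagged hLXRα or hLXRβ, 300 nM biotinylated SRC-1 peptide, Eu-anti-His antibody, APC-streptavidin. 12-point curves from 20 µM; 1 h at 37 °C. Duplicate. %E = maximal coactivator recruitment relative to reference dual agonist in same experiment.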

[3] = molecular target: T3, Glucocorticoid receptor (Homo sapiens) (UniProt P04150); test: Activity at GR by cell based assay; format: functional
T3 sequence (whole entry): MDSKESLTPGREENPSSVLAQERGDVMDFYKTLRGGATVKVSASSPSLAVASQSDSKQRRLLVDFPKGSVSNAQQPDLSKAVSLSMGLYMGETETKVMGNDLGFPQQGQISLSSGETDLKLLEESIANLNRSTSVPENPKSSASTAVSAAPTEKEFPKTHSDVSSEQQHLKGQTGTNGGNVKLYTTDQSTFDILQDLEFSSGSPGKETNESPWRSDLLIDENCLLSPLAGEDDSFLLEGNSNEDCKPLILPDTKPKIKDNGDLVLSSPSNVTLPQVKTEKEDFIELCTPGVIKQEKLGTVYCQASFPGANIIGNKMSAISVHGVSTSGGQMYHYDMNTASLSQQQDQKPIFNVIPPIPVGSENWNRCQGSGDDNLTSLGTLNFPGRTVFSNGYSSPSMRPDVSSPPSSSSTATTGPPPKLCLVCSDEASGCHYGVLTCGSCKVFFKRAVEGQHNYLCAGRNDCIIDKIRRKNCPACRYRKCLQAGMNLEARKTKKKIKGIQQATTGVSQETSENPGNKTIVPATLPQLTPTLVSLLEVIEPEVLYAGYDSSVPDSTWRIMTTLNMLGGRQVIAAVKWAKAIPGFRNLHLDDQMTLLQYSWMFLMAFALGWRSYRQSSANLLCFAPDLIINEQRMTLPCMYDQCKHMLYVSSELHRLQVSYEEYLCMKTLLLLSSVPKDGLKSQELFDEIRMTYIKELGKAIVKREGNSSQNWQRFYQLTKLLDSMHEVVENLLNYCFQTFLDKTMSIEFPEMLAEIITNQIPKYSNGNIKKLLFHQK

[4] = Cmax in C57BL/6 mouse at 5 mg/kg, iv; format: ADME, organism-based; design: dose 5 mg/kg, route intravenous; conditions: in vivo
Summary of the method: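 Mouse PK study, IV and PO; compound formulated at 2.5 mg/mL in PEG300/Tween 80 (4:1). IV dose 5 mpk (AUC, Cmax, clearance, Vss); oral dose 20 mpk (AUC, Cmax, bioavailability, t1/2).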

[5] = molecular target: Retinoid X receptor (Homo sapiens) (UniProt P28702+P48443+P19793); test: Activity at RXR by cell based assay
THP-1 = test: Increase in ABCA1 gene expression in THP1 cells at 1 uM relative to GW-3965; format: functional, Homo sapiens
Summary of the method: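 THP-1 cells differentiated with 40 ng/mL PMA for 1 day, then switched to RPMI with 2% lipoprotein-deficient FBS. Compound added 6 h later at 1 or 10 µM in DMSO, incubated 24 h. ABCA1 mRNA by one-step TaqMan qRT-PCR, triplicate, multiplexed with 36B4; fold induction vs DMSO, expressed relative to reference dual agonist.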

Chain of Retinoid X receptor (Homo sapiens) (P19793 whole entry, looked up): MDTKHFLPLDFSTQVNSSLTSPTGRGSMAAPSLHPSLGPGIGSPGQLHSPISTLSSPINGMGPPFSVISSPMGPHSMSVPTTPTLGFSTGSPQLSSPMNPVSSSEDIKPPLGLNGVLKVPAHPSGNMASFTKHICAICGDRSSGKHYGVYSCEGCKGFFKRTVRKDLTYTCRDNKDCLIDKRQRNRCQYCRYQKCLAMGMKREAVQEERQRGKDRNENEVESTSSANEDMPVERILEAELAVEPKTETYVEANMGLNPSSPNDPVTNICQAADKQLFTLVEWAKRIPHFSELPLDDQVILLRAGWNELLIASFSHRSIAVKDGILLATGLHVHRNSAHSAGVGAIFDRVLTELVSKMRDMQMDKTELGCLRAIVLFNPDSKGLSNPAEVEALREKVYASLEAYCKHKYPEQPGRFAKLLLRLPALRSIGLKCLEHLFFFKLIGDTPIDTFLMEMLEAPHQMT
Chain of Retinoid X receptor (Homo sapiens) (P28702 whole entry, looked up): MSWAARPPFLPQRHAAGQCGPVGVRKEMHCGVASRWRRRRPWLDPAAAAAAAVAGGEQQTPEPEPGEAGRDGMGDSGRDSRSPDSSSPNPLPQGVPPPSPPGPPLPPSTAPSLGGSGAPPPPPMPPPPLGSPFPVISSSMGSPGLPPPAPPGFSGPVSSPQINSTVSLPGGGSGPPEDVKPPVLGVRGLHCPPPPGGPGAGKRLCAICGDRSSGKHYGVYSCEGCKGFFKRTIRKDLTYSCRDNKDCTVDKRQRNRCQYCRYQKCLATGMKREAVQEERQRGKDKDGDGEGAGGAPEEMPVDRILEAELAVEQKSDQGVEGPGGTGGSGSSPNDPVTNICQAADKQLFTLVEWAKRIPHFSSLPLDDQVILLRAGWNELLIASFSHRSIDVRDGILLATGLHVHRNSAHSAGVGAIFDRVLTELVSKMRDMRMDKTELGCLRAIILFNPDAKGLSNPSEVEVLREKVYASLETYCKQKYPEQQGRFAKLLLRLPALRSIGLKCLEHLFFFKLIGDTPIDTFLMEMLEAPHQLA
Chain of Retinoid X receptor (Homo sapiens) (P48443 whole entry, looked up): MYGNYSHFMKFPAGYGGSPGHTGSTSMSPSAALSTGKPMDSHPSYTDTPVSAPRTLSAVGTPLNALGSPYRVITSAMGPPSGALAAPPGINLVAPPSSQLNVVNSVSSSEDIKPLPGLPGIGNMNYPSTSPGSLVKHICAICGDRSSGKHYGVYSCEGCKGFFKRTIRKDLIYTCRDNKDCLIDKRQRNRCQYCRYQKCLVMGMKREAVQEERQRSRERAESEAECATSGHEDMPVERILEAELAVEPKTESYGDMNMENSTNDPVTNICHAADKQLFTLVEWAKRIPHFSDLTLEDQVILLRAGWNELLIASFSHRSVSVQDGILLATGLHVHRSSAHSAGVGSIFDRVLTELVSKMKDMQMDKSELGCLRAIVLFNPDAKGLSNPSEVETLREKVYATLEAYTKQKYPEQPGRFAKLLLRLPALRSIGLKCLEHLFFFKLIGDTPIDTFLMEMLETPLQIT

For COc1cccc(C2SC(c3ccc(Cl)cc3)=NN2C(=O)c2c(F)cc(F)cc2F)c1OC (racemic), the Efficacy [1] was 19%, the Activity (Liver) was “inactive” and the EC50 [2] was 250 nM. For the same compound, the Activity [3] was “inactive”, the Cmax [4] was 20.4 µM and the Activity [5] was “inactive”. It also gave an Activity (THP-1) of 34%.

From ChEMBL document CHEMBL1148736, “N-Acylthiadiazolines, a new class of liver X receptor agonists with selectivity for LXRbeta” (J Med Chem, 2007)
